pKi: −log10 of the molar value. Activity calls are given as the source filed them.
What was measured:
[1] = molecular target: GABA-A receptor; anion channel; assay: Displacement of [3H]flunitrazepam from GABA-A Benzodiazepine receptor of rat brain membranes; format: cell membranes, Membrane
How it was run: (§1)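 Well-washed, frozen rat whole brain membranes incubated with 0.5 nM [3H]flunitrazepam; nonspecific binding defined with 10 µM clonazepam. IC50 from log concentration vs percent inhibition curves, Ki via Cheng-Prusoff; triplicate determinations.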

Mus musculus [2] = assay: Percentage change in seizure threshold by pentylenetetrazole infusion method in mouse at a dose of 30 mg/Kg administered perorally; Inactive; format: functional, organism-based
Mus musculus [3] = assay: Percent of mice not grasping wire at a dose of 30 mg/Kg administered intraperitoneally in horizontal wire test; Inactive; format: functional, organism-based
Rattus norvegicus [4] = species: Rattus norvegicus; assay: Evaluated for shock induced suppression of drinking by rat vogel test and number of shocks taken were reported; format: functional
How it was run: (§2)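 Rats deprived of water, allowed 4 h drinking, then withdrawn overnight. On test day, free drinking for 30 s, then a mild footshock (0.225 mA, 0.5 s) for every 5 s of accumulated drinking in a 3 min session. Count of shocks taken recorded. Drug given ip to groups of 6-12 rats 30 min before testing; vehicle 1% methyl cellulose in 0.5% saline.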

[5] = test system: GABA-A receptor; anion channel; assay: Displacement of [3H]flunitrazepam from GABA-A Benzodiazepine receptor of rat brain membranes (Insoluble); format: cell membranes, Membrane; how it was run: as §1
Mus musculus [6] = assay: Percentage change in seizure threshold by anti-pentylenetetrazole test in mouse at a dose of 100 mg/Kg administered perorally; Inactive; format: functional, organism-based
Mus musculus [7] = assay: Percentage change in seizure threshold by anti-pentylenetetrazole test in mouse at a dose of 30 mg/Kg administered perorally; Inactive; format: functional, organism-based
[8] = test system: GABA-A receptor; anion channel; assay: Displacement of [3H]flunitrazepam from GABA-A Benzodiazepine receptor of rat brain membranes (insoluble); format: cell membranes, Membrane; how it was run: as §1
Mus musculus [9] = assay: Percentage change in seizure threshold by pentylenetetrazole infusion method in mouse at a dose of 100 mg/Kg administered perorally; format: functional
Mus musculus [10] = assay: Percent of mice not grasping wire at a dose of 30 mg/Kg administered intraperitoneally in horizontal wire test; format: functional
Mus musculus [11] = assay: Percentage change in seizure threshold by anti-pentylenetetrazole test in mouse at a dose of 30 mg/Kg administered perorally; format: functional
Rattus norvegicus [12] = assay: Compound was administered at a dose of 20 mg/Kg intraperitoneally and was evaluated for shock induced suppression of drinking by rat vogel test and number of shocks taken were reported; Inactive; format: functional, organism-based; how it was run: as §2
Mus musculus [13] = assay: Effective dose required for the percentage change in seizure threshold by anti-pentylenetetrazole test in mouse when administered perorally; format: functional; conditions: po
How it was run: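 Male CD-1 mice (18-24 g), groups of 10, dosed orally 60 min before testing. Lightly restrained mice received PTZ (8 mg/mL) by tail-vein infusion at 0.5 mL/min. Time to tonic hindlimb extension was converted to a PTZ threshold dose (mg/kg). Effect was expressed as % change in seizure threshold versus controls, with a two-tailed Student's t test.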

Rattus norvegicus [14] = assay: Compound was administered at a dose of 2.5 mg/Kg intraperitoneally and was evaluated for shock induced suppression of drinking by rat vogel test and number of shocks taken were reported; format: functional
How it was run: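 Rats had water for a 4-h period, then water was withdrawn overnight. On test day, after 30 s of free drinking, a 0.225 mA footshock lasting 0.5 s was given for every 5 s of accumulated drinking in a 3-min session. Drug was given ip to groups of 6-12 rats 30 min before testing. Vehicle controls received 1% methyl cellulose in 0.5% saline. Read-out was the number of shocks taken.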

Mus musculus [15] = assay: Compound was evaluated for horizontal wire test and percent of mice not grasping wire, it was administered perorally; conditions: po
Mus musculus [16] = assay: Compound was evaluated for horizontal wire test and percent of mice not grasping wire, it was administered intraperitoneally; conditions: ip
Mus musculus [17] = assay: Percent of mice not grasping wire at a dose of 300 mg/Kg administered intraperitoneally in horizontal wire test; format: functional
Rattus norvegicus [18] = assay: Compound was administered at a dose of 10 mg/Kg intraperitoneally and was evaluated for shock induced suppression of drinking by rat vogel test and number of shocks taken were reported; format: functional; how it was run: as §2
Mus musculus [19] = assay: Percentage change in seizure threshold by pentylenetetrazole infusion method in mouse at a dose of 30 mg/Kg administered perorally; format: functional

Row | SMILES | pKi [1] | Activity (Mus musculus [3]) | No. of shocks (Rattus norvegicus [4]) | other results
1 | CCc1cc2c(ncc3c(=O)n(-c4ccc(Cl)cc4)[nH]c32)s1 | 8.74 | inactive | 14.4 | Change (Mus musculus [2]): inactive
2 | COc1c2cnc3ccsc3c2nn1-c1ccc(Cl)cc1 |  |  | 13.4 | Change (Mus musculus [2]): inactive; Ki [5]: Insoluble
3 | O=c1c2cnc3ccsc3c2[nH]n1-c1ccc(Cl)cc1 | 9.34 | inactive | 14 | Change (Mus musculus [6]): inactive
4 | Cn1cc2c(ccc3ncc4c(=O)n(-c5ccc(Cl)cc5)[nH]c4c32)n1 | 9.34 | inactive | 5.7 | Change (Mus musculus [7]): inactive
5 | Cn1cc2ccc3ncc4c(=O)n(-c5ccc(Cl)cc5)[nH]c4c3c2n1 | 9.54 | inactive | 7 | 
6 | Clc1ccc(-n2nc3c(cnc4ccsc43)c2Cl)cc1 |  |  | 13.7 | Change (Mus musculus [2]): inactive; Ki [8]: Insoluble
7 | Cc1[nH]sc2ncc3c(=O)n(-c4ccc(Cl)cc4)nc3c12 | 7.00 | inactive | 11.9 | Change (Mus musculus [9]): 48%
8 | Cn1ncc2ccc3ncc4c(=O)n(-c5ccc(Cl)cc5)[nH]c4c3c21 | 7.92 | inactive | 13 | Change (Mus musculus [7]): inactive
9 | Cn1c2ccccc2c2ncc3c(=O)n(-c4ccc(Cl)cc4)[nH]c3c21 |  |  | 10 | Activity (Mus musculus [10]): 25%; Ki [8]: Insoluble
10 | Cn1cnc2c3c(ccc21)ncc1c(=O)n(-c2ccc(Cl)cc2)[nH]c13 | 8.74 | inactive | 12 | 
11 | Cc1nc2ccsc2c2[nH]n(-c3ccc(Cl)cc3)c(=O)c12 | 6.00 |  | 6.1 | Change (Mus musculus [9]): 57%
12 | Cn1c2c(cnc3ccsc32)c(=O)n1-c1ccc(Cl)cc1 | 5.59 |  | 8.6 | Change (Mus musculus [2]): inactive
13 | Oc1c2cnc3cscc3c2nn1-c1ccc(Cl)cc1 | 9.49 | inactive | 17 | Change (Mus musculus [11]): 47%
14 | Cc1ccc2c(ncc3c(=O)n(-c4ccc(Cl)cc4)[nH]c32)n1 | 4.96 |  |  | Change (Mus musculus [6]): inactive; No. of shocks (Rattus norvegicus [12]): inactive
15 | Cn1cc2c(=O)n(-c3ccc(Cl)cc3)nc-2c2sccc21 |  | inactive | 16.8 | Change (Mus musculus [2]): inactive; Ki [5]: Insoluble
16 | CN1C(=O)CN=C(c2ccccc2)c2cc(Cl)ccc21 [DIAZEPAM] |  |  |  | ED50 (Mus musculus [13]): 1.5 mg/kg; No. of shocks (Rattus norvegicus [14]): 21.2; ED50 (Mus musculus [15]): 3.8 mg/kg; ED50 (Mus musculus [16]): 3.1 mg/kg
17 | Cn1ncc2cc3c(cc21)ncc1c(=O)n(-c2ccc(Cl)cc2)[nH]c13 | 7.85 |  | 9 | Change (Mus musculus [7]): inactive
18 | O=C1C2C=Nc3ccccc3C2=NN1c1ccc(Cl)cc1 (centres undefined) [CGS-9896] | 9.46 |  |  | Activity (Mus musculus [17]): 30%; No. of shocks (Rattus norvegicus [18]): 12.7; ED50 (Mus musculus [13]): 3.5 mg/kg
19 | Cn1ncc2c3c(ccc21)ncc1c(=O)n(-c2ccc(Cl)cc2)[nH]c13 | 8.62 | inactive | 13 | Change (Mus musculus [11]): 37%
20 | O=c1c2c(-c3ccccc3)nc3ccsc3c2[nH]n1-c1ccc(Cl)cc1 | < 3.00 |  | 6.7 | Change (Mus musculus [19]): 18%
21 | O=c1c2cnc3c4ccccc4sc3c2[nH]n1-c1ccc(Cl)cc1 | 6.09 | inactive | 14.1 | Change (Mus musculus [2]): inactive

— ChEMBL document CHEMBL1125084, “Synthesis and evaluation of a series of aryl[e]fused pyrazolo[4,3-c]pyridines with potential anxiolytic activity” (J Med Chem, 1990)
